Source: PubChem BioAssay
Compounds with a hit are over-represented: about 0.85% of the library has one in this group of screens.
TRPN1 ag = activates the zebrafish TRPN1 channel | hit rate 0.18% among 220,000 | AID 1424 | activation, % at 3 µM | HEK293 zebrafish TRPN1-YFP, Fluo-8 calcium fluorescence; 100% = response to 87 µM carbachol;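 active = activation above its plate's cutoff, the mean activation of test wells on that plate plus 3 SD, cut at about 19% in these data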;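 note: 0% = DMSO alone and 100% = 87 µM carbachol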
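Material – zebrafish TRPN1-YFP in HEK293 cells · Doses – 3 µM single point · Schedule – dye 1 h 37 °C plus 30 min RT · Signal – Fluo-8 calcium fluorescence, excitation 470-495 nm, emission 515-575 nm · Read-out – % activation versus carbachol response · Control set – carbachol high, DMSO low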
CRFR2-BP ag = CRF-BP/CRF-R2 complex agonism; HEK293 CRF-R2/CRF-BP, calcium dye fluorescence (FLIPR); percent of saturating CRF peptide response; activation, % at 13.2 µM; hit rate 0.46% among 350,000;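 active = activation of at least 50%, plus an integration ratio under a set limit after plate pattern correction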;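 note: plate controls were neutral control wells without compound for no effect and CRF at EC100 for full effect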
TRPML3 ag = agonists of human TRPML3 channel | Q8TDD5 | HEK293 TRPML3-YFP, Fluo-8 calcium fluorescence; 100% = the carbachol control signal | activation, % at 3 µM | hit rate 0.29% among 220,000 | AID 1448;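 active = activation above its plate's cutoff, the mean activation of the plate's test wells plus 3 SD, cut at about 12% in these data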;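 note: 0% = DMSO only wells and 100% = carbachol wells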
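Test system: HEK293 cells stably carrying human TRPML3-YFP; Doses: single dose, 3 µM final nominal compound, 0.3% DMSO final; Schedule: dye loading 1 h 37 °C then 30 min ambient, 125 s read; Technique: Fluo-8 calcium fluorescence; Benchmarks: high control carbachol 87 µM, low control DMSO.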
V1R ag counter = V1a receptor agonism, counter-screen for OXTR agonists; CHO-V1R cells, Fluo-8 calcium fluorescence, agonist mode; 0% DMSO, 100% 3 nM vasopressin; hit rate 0.25% among 320,000; AID 2797; P37288; activation, % at 3 µM;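 active = activation above the mean activation of all tested compounds plus 3 SD, per screening run, cut at about 20% in these data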;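 note: signal is peak over basal fluorescence ratio across a 100 second FLIPR read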
OXTR agonist = human OXTR agonism. P30559. CHO-OTR cells, Fluo-8 calcium fluorescence; normalized: DMSO 0%, oxytocin 100%. activation, % at 3 µM. hit rate 0.32% among 320,000;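 active = activation above the mean of all tested compounds plus 3 SD, cutoff set per screening run, cut at about 20% in these data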;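 note: peak over basal fluorescence ratio from a 100 s FLIPR kinetic read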
Target sequence (P30559 whole entry, looked up): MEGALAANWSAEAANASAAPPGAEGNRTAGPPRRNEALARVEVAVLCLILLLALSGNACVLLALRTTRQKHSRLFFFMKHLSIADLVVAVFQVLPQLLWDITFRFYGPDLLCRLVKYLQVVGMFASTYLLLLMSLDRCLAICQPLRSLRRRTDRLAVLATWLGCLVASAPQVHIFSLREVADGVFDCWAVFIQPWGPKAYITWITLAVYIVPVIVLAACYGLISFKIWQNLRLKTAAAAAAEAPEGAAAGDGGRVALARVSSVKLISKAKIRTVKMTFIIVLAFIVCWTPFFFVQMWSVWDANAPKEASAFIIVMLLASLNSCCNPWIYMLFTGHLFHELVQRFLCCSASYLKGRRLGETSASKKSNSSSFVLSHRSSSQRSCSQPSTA
OXTR potentiator = human OXTR potentiation | P30559 | CHO-OTR cells, Fluo-8 calcium fluorescence, potentiator mode; 0% = oxytocin EC15, 100% = EC100 | activation, % at 3 µM | hit rate 0.061% among 320,000;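 active = activation above that plate's cutoff, the mean activation of tested compounds plus 3 SD, cut at about 6.6% in these data, passing the limit was not always enough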;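 note: 100% uses oxytocin at 75 nM as the full agonist control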
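Replication – single well per compound, singlicate · Assay system – CHO cell line stably expressing human OTR · Timing – 6 min pre-incubation, 100 s read · Measure – normalized max/min fluorescence ratio, % activation · Doses – 3.0 µM, one dose · Detection – Fluo-8 calcium dye fluorescence · Probe or stimulus – oxytocin near EC15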
TRPN1 counter = activates zebrafish TRPN1, counter-screen for TRPML3 agonists; shares compounds with TRPML3 ag; HEK293 zebrafish TRPN1-YFP, Fluo-8 calcium fluorescence; scaled: carbachol wells 100%, DMSO wells 0%; activation, % at 3 µM; hit rate 10% among 310; AID 1525;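 active = mean activation over replicates above a set limit taken from the earlier TRPN1 channel primary screen, cut at about 19% in these data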;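 note: 100% = carbachol and 0% = 0.3% DMSO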
TRPML3 confirm = confirmation of human TRPML3 channel agonists; hit rate 80% among 310; shares compounds with TRPML3 ag; HEK293 TRPML3-YFP, Fluo-8 calcium fluorescence; 100% set by carbachol, 0% by DMSO; activation, % at 3 µM;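 active = activation above a set limit derived from the earlier primary screen, cut at about 12% in these data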
* marks the source's active call; other numbers are inactive results.

Results for COc1cc(C)c(NC(=O)COc2cccc3c2OC(C)(C)C3)cc1OC ?
CRFR2-BP ag: 1; V1R ag counter: 10; OXTR agonist: 12; OXTR potentiator: -11

How did O=S(=O)(Cc1cc(Cl)nc(-c2ccccc2)n1)c1ccccc1 do in these assays?
TRPN1 ag: -1; CRFR2-BP ag: -1; TRPML3 ag: 19*; V1R ag counter: -2; OXTR agonist: -2; OXTR potentiator: 0; TRPN1 counter: -1; TRPML3 confirm: 35*

What do the screens show for `COc1ccc(S(=O)(=O)N2CCOCC2)cc1NC(=O)COc1cccnc1[N+](=O)[O-]`?
TRPN1 ag: 3; CRFR2-BP ag: -2; TRPML3 ag: 1; V1R ag counter: -1; OXTR agonist: 0; OXTR potentiator: 3

What do the screens show for `CC(=O)Nc1cccc(OC(=O)c2ccoc2C)c1`?
TRPN1 ag: 0; CRFR2-BP ag: 115*; TRPML3 ag: 13*; V1R ag counter: 0; OXTR agonist: -1; OXTR potentiator: -13; TRPN1 counter: 1; TRPML3 confirm: 4

What do the screens show for `Cc1cc(N2C(=O)C3C4c5ccccc5C(c5ccccc54)C3C2=O)no1` (configuration not stated)?
TRPN1 ag: -3; CRFR2-BP ag: 2; TRPML3 ag: 13*; V1R ag counter: 0; OXTR agonist: -2; OXTR potentiator: -6; TRPN1 counter: -1; TRPML3 confirm: 9

Results for Cc1ccc2nc(/C(C#N)=C\c3cc(C)n(-c4cccc([N+](=O)[O-])c4)c3C)[nH]c2c1 ?
TRPN1 ag: -1; CRFR2-BP ag: -2; TRPML3 ag: 0; V1R ag counter: -1; OXTR agonist: -1; OXTR potentiator: -4

Results for Cc1ccccc1S(=O)(=O)c1c(C)cc(C)n(C(C)C)c1=O ?
TRPN1 ag: -2; CRFR2-BP ag: -1; TRPML3 ag: 30*; V1R ag counter: -3; OXTR agonist: -2; OXTR potentiator: 4; TRPN1 counter: -3; TRPML3 confirm: 35*

Results for CN(c1ccccc1)S(=O)(=O)c1cc(Cl)ccc1Cl ?
TRPN1 ag: -2; CRFR2-BP ag: 0; TRPML3 ag: 49*; V1R ag counter: -2; OXTR agonist: -1; OXTR potentiator: 0; TRPN1 counter: -3; TRPML3 confirm: 67*

How did CC(=O)Nc1ccc(C(=O)NNC(=O)C2C3CCCCC32)cc1 (configuration not stated) do in these assays?
CRFR2-BP ag: 0; V1R ag counter: 2; OXTR agonist: 0; OXTR potentiator: 2

How did CC(=O)c1ccc(NC(=S)NC(C)c2ccc(Cl)cc2Cl)cc1 (configuration not stated) do in these assays?
TRPN1 ag: 16; CRFR2-BP ag: 25; TRPML3 ag: 14*; V1R ag counter: 24*; OXTR agonist: 25*; OXTR potentiator: -13; TRPN1 counter: 17; TRPML3 confirm: 9

How did CCCOc1ccc(NC(=O)c2c(-c3ccccc3)noc2C)cc1 do in these assays?
TRPN1 ag: -1; CRFR2-BP ag: 0; TRPML3 ag: -1; V1R ag counter: 0; OXTR agonist: 0; OXTR potentiator: 2

Results for Cc1cc(C)cc(N2C(=O)CSC2c2cccs2)c1 (configuration not stated) ?
TRPN1 ag: -1; CRFR2-BP ag: 51*; TRPML3 ag: 16*; V1R ag counter: 0; OXTR agonist: -1; OXTR potentiator: -15; TRPN1 counter: 3; TRPML3 confirm: 16*

What do the screens show for `O=C1[C@@H](Oc2ccccc2)[C@@H](c2ccncc2)N1c1ccncc1`?
CRFR2-BP ag: -1

How did O=C1/C(=C/c2ccc(O)c(O)c2)SC(=S)N1Nc1ccccc1 do in these assays?
TRPN1 ag: 17; CRFR2-BP ag: 35; TRPML3 ag: 7
